Assay results as given in the array DNA melting data of Ke et al. (doi:10.1101/2024.01.08.574731).

Tests used:
[1] = melting temperature; fluorescence melt of hairpins on a sequencing array, two-state fit, raised by 9.35 °C to match UV melts; conditions: sodium 0.088 M
How it was run: (§1)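 Cy3 fluorescence of library hairpins on a sequenced MiSeq flow cell, with annealed Cy3 and quencher oligos, was imaged in 50 mM Na-HEPES pH 8.0, 25 mM NaCl in 2.5 °C steps up to 60 °C. Signals were normalised to pre-quench Cy3 and to control variants. Melting temperature and folding enthalpy came from bootstrapped two-state fits, inverse-variance combined over four replicates. Fitted temperatures were raised by 9.35 °C to match UV melts.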

[2] = folding enthalpy; higher = less favourable; fluorescence melt of hairpins on a sequencing array, two-state fit; conditions: sodium 0.088 M
How it was run: as §1

Sequence	Tm [1] [°C]	folding enthalpy [2] [kcal/mol]
GCTTGTGGAAACACAAAC (.(((((....))))).)	36.3	-13.8
GCTTTACGAAAGTACAGC (((.(((....))).)))	44.8	-28.6
GCTTTACGAAAGTATAGC (((.(((....))).)))	47	-34.1
GCTTTAGGAAACTGAAGC ((((.((....)).))))	42.4	-30.1
GCTTTCACGAAAGTGAGC (((..(((....))))))	33.8	-11.2
GCTTTCGAAAGAACGAGC ((((((....)))..)))	28.9	-15.1
GCTTTCGCGAAAGCGAGC (((..(((....))))))	48.9	-10.6
GCTTTCTCGAAAGAGAGC (((..(((....))))))	33	-17.8
GCTTTGCGAAAGCACGGC ((..(((....)))..))	41.7	-16.6
GCTTTGCGAAAGCAGCGC ((..(((....)))..))	48.6	-16.7
GCTTTGCGAAAGCCAAGC ((((.((....)).))))	52.6	-23
GCTTTGCGAAAGCGATGC ((.(.((....)).).))	46.5	-19.2
GCTTTGCGAAAGCGGAGC (((..((....))..)))	53.6	-17.3
GCTTTGCGAAAGCGTAGC (((..((....))..)))	37.2	-19.6
GCTTTGCGAAAGCTTAGC (((..((....))..)))	55.2	-16.7
GCTTTGGGAAACCAAAAC (.(((((....))))).)	31.3	-19.8
GCTTTTCCGAAAGGAAGC (((..(((....))))))	33.7	-10.7
GCTTTTGCGAAAGCAAGC (((..(((....))))))	35	-10.3
GGAAAAGGAAACTTTCCC ((.((((....)))).))	27.8	-13.1
GGAAAAGGAAACTTTTTC (.(((((....))))).)	33	-20.6
GGAAACCGAAAGGTATCC (((.(((....))).)))	48.4	-22.7
GGAAACGAAAGTTATCC ((((((....))).)))	31.9	-12.1
GGAAACGAAAGTTCTCC ((((((....))).)))	35.8	-16.8

Sequence	Tm [1] [°C]	folding enthalpy [2] [kcal/mol]
GGAAACGAAAGTTTATCC ((((((....)))..)))	25.6	-12.3
GGAAACGAAAGTTTTTCC ((((((....)))..)))	30.6	-10.8
GGAAACGGAAACGTCTCC (((.(((....))).)))	37.2	-23.6
GGAAAGCGAAAGCTTCC (((.(((....))))))	53.7	-18.1
GGAAAGGAAACTTTCC ((((((....))))))	50	-29.9
GGAAAGGGAAACCCTTCC ((((.((....)).))))	40	-23.1
GGAAATACGAAAGTATCC (((..(((....))))))	30.8	-11.3
GGAAATGGAAACATCTCC (((.(((....))).)))	25.1	-9.93
GGAAATGGAAACATTTTC (.(((((....))))).)	38.5	-33.7
GGAAATGGAAACGTTTCC (((((.(....).)))))	44.1	-19.2
GGAACACCGAAAGGTTCC (((..(((....))))))	42.2	-18.4
GGAACAGGAAACTATTCC ((((.((....)).))))	24.7	-13.4
GGAACCGAAAGGTCATCC ((((((....)))..)))	28.6	-10.8
GGAACCGAAAGGTGATCC ((((((....)))..)))	42.8	-14
GGAACCGAAAGGTGGTCC ((((((....)))..)))	35.4	-14.7
GGAACCGGAAACGGTTTC (.(((((....))))).)	54.5	-21.3
GGAACGCCGAAAGGCTCC (((..(((....))))))	33	-9.39
GGAACTGAAAAGTTCC ((((((....))))))	56.4	-38.3
GGAACTGGAAACAGCTCC (((.(((....))).)))	42.5	-28.5
GGAAGCACGAAAGTGTCC (((..(((....))))))	31.5	-13.1
GGAAGCGAAAGCTACTCC ((((((....)))..)))	30.8	-13.3
GGAAGCGAAAGCTAGTCC ((((((....)))..)))	25.8	-9.98
